# Source: the EternaBench riboswitch data
# Test system: MS2 coat protein
# Assay: apparent Kd, MS2 coat protein; higher = weaker binding; RNA-MaP array
# Method in brief: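 In Tris-HCl pH 7.5 buffer with KCl, MgCl2, BSA, DTT, tRNA and Tween20, with or without input ligand, fluorescently labeled MS2 coat protein at 1.5 nM to 3 μM was incubated at room temperature with designed RNAs. The RNAs had been transcribed on an Illumina sequencing chip from sequenced DNA templates, and incubation ran 0.8–1.5 h at the lowest to 10–20 min at the highest concentrations. Apparent Kd is the median of binding-curve fits for individual clusters. Designs measured on fewer than 10 clusters were excluded.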
# [1] = designed as: ON switch for theophylline, no ligand
# [2] = ligand present: theophylline, designed as: ON switch for theophylline
# [3] = designed as: OFF switch for flavin mononucleotide, no ligand
# [4] = ligand present: flavin mononucleotide, designed as: OFF switch for flavin mononucleotide
# [5] = designed as: OFF switch for theophylline, no ligand
# [6] = ligand present: theophylline, designed as: OFF switch for theophylline
# [7] = designed as: ON switch for flavin mononucleotide, no ligand
# [8] = ligand present: flavin mononucleotide, designed as: ON switch for flavin mononucleotide
# [9] = designed as: ON switch for tryptophan, no ligand
# [10] = ligand present: tryptophan, designed as: ON switch for tryptophan
sequence,measurement,setting,value
GGAGGCCUUAGGGAUACCAGCUAAGUUGAGUACAUGAGGAUCACCCAUGUGUUCCCAGAGAGCCCUUGGCAGCCCUCAUCCGUUC,apparent Kd,[1],0.0116 µM
same,apparent Kd,[2],0.0108 µM
UAAUUAACGUAGAAGGAAUCCCAUCCGUUGCAAUUAGGAUAUACGUUCCCUCGAACAUGAGGAUCACCCAUGUGGCAACCAUAU,apparent Kd,[3],0.0146 µM
same,apparent Kd,[4],0.0138 µM
ACCGAGGCAAUGGAUACCAGUGCGCCACAAUCGUGCUUCAACAUGAGGAUCACCCAUGUGCACCCUUGGCAGCCAACGGGCUCAU,apparent Kd,[5],0.0219 µM
same,apparent Kd,[6],0.0199 µM
AUCACCUUCAAGAAGGUCCCAUACAUGAGGAUCACCCAUGUAAACAAAAUAAUAUGAAAUAAAAGGAAGGAUAUUGAACCAUGA,apparent Kd,[7],0.0551 µM
same,apparent Kd,[8],0.0303 µM
GUAUCGGUUGAGAAGGCGGCGGAGACAUAACUUGGUCCCAACAUGAGGAUCACCCAUGUUAAAUCCGAGGAUAUCAACAAAGCC,apparent Kd,[3],0.00684 µM
same,apparent Kd,[4],0.0189 µM
CGGCGGGACUCACAUGAGGAUCACCCAUGUUUAAAGGGUCAAAAGGAUAUGAAAACAGCAAGUAAUCAGAAGGUUUACCUAGUG,apparent Kd,[3],0.0145 µM
same,apparent Kd,[4],0.0158 µM
CUUAAGUGAGGAUAUCGUGGGACUACAUUAAUGAGAAUCAGCGAGAAGGCACAUGAGGAUCACCCAUGUGGUAA,apparent Kd,[3],0.0186 µM
same,apparent Kd,[4],0.0762 µM
UAGGUUAGGUAGAAGGGCAAGUAAUUCCACAUGAGGAUCACCCAUGUUCCUGUUUGGGAGGCUGUGCAGGAUAUACGAAAAUAA,apparent Kd,[3],0.117 µM
same,apparent Kd,[4],0.153 µM
GCUAUGAACGUAGGAUAUGAAGCCUGGCUUGGUUCAGAAGGACGUGAGUAAGUGAGGUCCUGACAUGAGGAUCACCCAUGUACA,apparent Kd,[3],0.0239 µM
same,apparent Kd,[4],0.0317 µM
GUCCUCGACACGGCCGCCACUGGCUCGCCUGUUGGCGCCGACCCACAUGAGGAUCACCCAUGUUCCAGGACCGGGUGUCACAGCA,apparent Kd,[9],0.224 µM
same,apparent Kd,[10],0.157 µM
CAGGGAAGAUGAGGAUAUCAUAGGAGGAUAUGUCGACACAUGAGGAUCACCCAUGUCGCUUACGUUGAGAAGGCAUUGACGUGU,apparent Kd,[3],0.0132 µM
same,apparent Kd,[4],0.0113 µM
AUAGUGCGGCUGAAGGAUAUGGAACCCGCGACAUGAGGAUCACCCAUGUACUUAAGCGACAUUUGCCAGAAGGUCAAGCAUUCCAU,apparent Kd,[7],0.0133 µM
same,apparent Kd,[8],0.0112 µM
AUACCAACGGUCAGGAUAUAGGUAACAAGGAAAGACUAGAAGGGACAUGAGGAUCACCCAUGUUUUAACAUGAU,apparent Kd,[3],0.00728 µM
same,apparent Kd,[4],0.00689 µM
UUACAACAUGAGGAUCACCCAUGUUAGGAUAUACGAGGGACAGCGCGGUUAUAUCCCUGUAGAAGGAACACGGG,apparent Kd,[3],0.0396 µM
same,apparent Kd,[4],0.0476 µM
GUAUUCAUGACGGCCGCCACUGCAAGCCUCCUCAUGGCAGAUUGACAUGAGGAUCACCCAUGUCUCAGGACCGGGUCUGGCAUCC,apparent Kd,[9],0.188 µM
same,apparent Kd,[10],0.171 µM
GGCGGGAGAAUAGGAUAUUCCGGUAAUCGACAUGAGGAUCACCCAUGUACCGUUCAACCGAUACCGAAGAAGGAUUAUAAGCCU,apparent Kd,[7],0.0166 µM
same,apparent Kd,[8],0.0138 µM
GCGGGACAUGAGGAUCACCCAUGUGAGGAUAUGUGCAGUGGCAGGGACAGUUAAAAGUACAGAAGGCACAGCCC,apparent Kd,[3],0.0197 µM
same,apparent Kd,[4],0.0176 µM
UUCUCAUCGUACAUGAGGAUCACCCAUGUCUCCCAUUUACCCUAGGAUAUGAAAGACCUUUACUCUCAGAAGGAGGAUGAUGCA,apparent Kd,[7],0.0633 µM
same,apparent Kd,[8],0.0519 µM
GUGGACAUGAGGAUCACCCAUGUAAGUCGGCGAGGACCGGUACGGCCGCCACUCGUGUUCUGUCUCAGCUCAAACGUAGCCGGAA,apparent Kd,[9],0.0363 µM
same,apparent Kd,[10],0.0179 µM
GAAACAUUCCCGAGUUUCUACAUGAGGAUCACCCAUGUCCCAUAGGAUAUCUCUACCAGCCGCCGAGAGAAGGAUGUAGUCACU,apparent Kd,[7],0.185 µM
same,apparent Kd,[8],0.148 µM
CAACAGGAGCAGAAGGUCCAACUCAUAAAUACGGAAGGAUAUGCGUGACCAACUAAAGAAACAUGAGGAUCACCCAUGUAAGCG,apparent Kd,[7],0.0107 µM
same,apparent Kd,[8],0.00753 µM
AUAACACAUGAGGAUCACCCAUGUAAGGAUACCAGUUUCUGAUUAAACCCUUGGCAGCCUAGAGAUAGUCAUGUAAUAACGGCGA,apparent Kd,[1],0.0119 µM
same,apparent Kd,[2],0.019 µM
UUGUACGAAACUGAUACCAGCCAGCAAUGCCACCAAGAGCACAUGAGGAUCACCCAUGUUGGCCCUUGGCAGCAGGACAAUAAGC,apparent Kd,[5],0.00863 µM
same,apparent Kd,[6],0.00947 µM
GUAGGUUGCCAAGGAUAUGCGGGUACUCUUCCGAAACAUGAGGAUCACCCAUGUACUCUCCUGUAGCAGAAGGUGGCUUGGUGA,apparent Kd,[3],0.493 µM
same,apparent Kd,[4],0.269 µM
GGAAAAUAUAGGGAUACCAGAUAUGGCGUUGACAUGAGGAUCACCCAUGUCUUAGCAGUGAUCCCUUGGCAGCCCACACCAUCCG,apparent Kd,[1],0.0716 µM
same,apparent Kd,[2],0.034 µM
